Compound activity deposited in PubChem BioAssay by several laboratories.
This is a sample that favours compounds with a hit; in the whole collection about 1.8% have one here.
TNAP inh noacc: human TNAP enzyme inhibitors, primary screen, biochemical, luminescent, no phosphate acceptor, uHTS. Alkaline phosphatase, tissue-nonspecific isozyme (Homo sapiens), P05186. purified TNAP, CDP-star luminescence, 30 min. inhibition, % at 20 µM. 200,000 tested, 0.26% active. AID 1012, 2008;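 active = tissue-nonspecific alkaline phosphatase inhibition above about 50% at 20 µM in the single-dose screen, limit read from the data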;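 note: 0% = DMSO negative control and 100% = EDTA positive control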
TNAP inh hi DEA: human TNAP enzyme inhibitors, primary screen, biochemical, luminescent, high phosphate acceptor level, uHTS; inhibition, % at 20 µM; purified TNAP, CDP-star luminescence, 1 M DEA; 200,000 tested, 0.03% active;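 active = over 50% inhibition of tissue-nonspecific alkaline phosphatase at 20 µM in the single-dose screen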;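 note: plate controls were DMSO wells for no effect and EDTA-quenched wells as full inhibition for full effect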
Autophagy mod: autophagy modulators in MEF cells, primary screen, imaging, high-content, MEF GFP-LC3. MEF GFP-LC3 puncta imaging; test concentration mostly 10 µM. calls only at 10 µM (by protocol). 190,000 tested, 0.98% active. AID 463193, 2010;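 active = percentage of spot-positive cells more than 3 SD above its plate mean, without a fluorescence outlier flag or 80% toxicity; inconclusive = no clear call, values can overlap the other calls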;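 note: spot-positive cell cutoff set from DMSO-treated cells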
Ins promoter up: insulin promoter activators in MIN6 cells, imaging, high-content screening, mouse beta cells | MIN6 insulin promoter-GFP reporter; stronger effect = higher value | z-score at 5 µM | 190,000 tested, 0.3% active;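 active = z-score above 3 at 5 µM with at least 500 cells counted in the well; inconclusive = wells under 500 cells, flagged as cytotoxic or low count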
p47phox inh: p47phox/p22phox peptide binding inhibitors, primary screen, biochemical, uHTS, NADPH oxidase regulatory subunit; Neutrophil cytosol factor 1 (Homo sapiens), P14598; fluorescence polarization, 2 h; inhibition, % at 24.7 µM; 220,000 tested, 0.53% active;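 active = inhibition above about 30%, limit read from the data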;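 note: 0% = p47phox with labelled peptide and 100% = labelled peptide alone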
Target sequence (P14598 whole entry, looked up): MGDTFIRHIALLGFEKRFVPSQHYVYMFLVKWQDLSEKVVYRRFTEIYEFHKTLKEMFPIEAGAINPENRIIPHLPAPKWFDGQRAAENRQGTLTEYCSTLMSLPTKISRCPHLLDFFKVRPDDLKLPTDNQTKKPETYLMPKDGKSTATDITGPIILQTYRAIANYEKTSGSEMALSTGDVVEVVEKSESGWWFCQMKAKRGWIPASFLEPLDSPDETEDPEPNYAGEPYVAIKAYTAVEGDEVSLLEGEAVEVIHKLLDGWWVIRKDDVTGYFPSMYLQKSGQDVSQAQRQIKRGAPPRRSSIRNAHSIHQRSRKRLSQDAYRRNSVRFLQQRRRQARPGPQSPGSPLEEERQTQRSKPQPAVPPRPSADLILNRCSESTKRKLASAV
TNAP act hi DEA: TNAP activators at high phosphate acceptor level, primary screen, biochemical, luminescence, uHTS. 200,000 tested, under 10 active. AID 1136, 2008. activation factor at 20 µM. purified TNAP, CDP-star luminescence, 1 M DEA, 30 min; stronger effect = higher value; 0 = EDTA background, 1 = DMSO-only activity;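 active = activation factor at least 2 at 20 µM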
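system = human TNAP | amount = enzyme diluted 1/800 final | reagent = 100 µM CDP-star substrate | signal = luminescent substrate turnover signal | dosing = one dose, 20 µM | benchmarks = EDTA negative control, DMSO positive control | measure = activation factor | timing = 30 min reaction, room temperature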
The depositor's hits bear a star; i = inactive; ? = inconclusive; . = not tested or not shown; + = active, no number.

SMILES | TNAP inh noacc | TNAP inh hi DEA | Autophagy mod | Ins promoter up | p47phox inh | TNAP act hi DEA
CN(C)S(=O)(=O)c1cccc(-n2sc3ccccc3c2=O)c1 | -4.5 | 1.2 | i | -0.12 | 92.8* | 1
COc1ccc(C(=O)/C=C/C(=O)N(Cc2ccccc2OC)C(C(=O)NC2CCCCC2)c2ccncc2)c(O)c1 (stereo unspecified) | 10.7 | -4.8 | i | -0.44 | -8.1 | 1
CCOc1ccc(NC(=S)N2CCc3cc(OC)c(OC)cc3C2COc2ccc3c(C)cc(=O)oc3c2)cc1 (stereo unspecified) | -12.9 | -4.3 | i | -0.98 | -7.8 | 1
C1CC(CN2CCOCC2)CN(c2nc3nonc3nc2N2CCSCC2)C1 (stereo unspecified) | -3.4 | -2.0 | i | -0.04 | 2.5 | 1
CCOc1cc(NC(=O)c2cnccn2)c(OCC)cc1NC(=O)c1cccc(F)c1 | -4.7 | -0.8 | + | 0.08 | -8.0 | 1
COc1ccc2ccccc2c1/C=N/NC(=S)NCCN1CCOCC1 | 0.1 | 1.8 | i | 0 | 2.0 | 1
COc1ccc(N(CC(=O)NCCC2=CCCCC2)S(=O)(=O)c2ccccc2)c(OC)c1 | 0.9 | -1.6 | i | -1.49 | -5.9 | 1
CC(=O)Nc1sc(N)nc1-c1ccccc1 | -20.2 | -9.3 | + | 0.23 | -9.7 | 1.1
Cc1cc(C(=O)N/N=C/c2ccc([N+](=O)[O-])o2)c(C)o1 | . | . | . | -1.01 | 56.4* | .
CS(=O)(=O)N(CC(=O)Nc1ccc(S(=O)(=O)N2CCOCC2)cc1)c1cccc(F)c1 | -7.5 | -1.8 | i | . | -0.3 | 1
O=C(O)c1n[nH]c2c1CCCC2 | 12.8 | -3.4 | i | 0.18 | -5.5 | 1
COc1cc(C)c(Br)cc1S(=O)(=O)NCCN1CCOCC1 | -10.7 | -3.8 | i | -0.25 | -8.7 | 1
Cc1ccc(-n2cc(-c3ccccc3)c3c(NN4CCOCC4)ncnc32)cc1 | -1.4 | -5.1 | i | -0.05 | 94.4* | 1.1
Cc1ccc2c(C(=O)CN3CCN(C(=O)c4ccco4)CC3)c(C)[nH]c2c1 | . | . | . | -0.07 | -2.4 | .
O=C1CCCC(O)=C1N=Nc1ccc(C(=O)O)cc1 | . | . | . | -0.12 | 31.9* | .
Cc1ccc([N+](=O)[O-])cc1NC(=O)CN1CCC(C)CC1 | 5.4 | -4.1 | i | 0.6 | 71.7* | 1
O=C(NN1C(=O)/C(=C\c2cccnc2)SC1=S)c1ccco1 | 9.3 | 0.1 | i | -0.03 | -2.0 | 1
N#Cc1c(NC(=O)CSc2nnc(-c3ccccc3O)n2-c2ccccc2)sc2c1CCCC2 | -2.5 | -2.2 | i | 0.37 | -37.0 | 1
Cc1nn(Cc2cccc(C(=O)Nc3ccn(Cc4c(F)c(F)cc(F)c4F)n3)c2)c(C)c1[N+](=O)[O-] | -15.2 | -6.9 | i | -0.44 | -14.4 | 1.1
CCCCCc1cc(=O)oc2c(C(CCN3CCCC(C)C3)c3ccc4c(c3)OCO4)c(OC)cc(OC)c12 (stereo unspecified) | . | . | . | ? | 32.9* | .
COC(=O)c1cc(-c2cccc(OC)c2)n[nH]1 | 46.4 | -2.8 | i | -0.18 | -22.7 | 1
CC(CCc1ccccc1)NC(=O)CNC(=S)N(Cc1cccs1)C1CCCC1 (stereo unspecified) | -11.3 | -9.8 | i | -0.74 | -1.8 | 1.1
CCC(C)(C)n1nnnc1C(C(C)C)N1CCSCC1 (stereo unspecified) | -9.9 | -4.8 | + | -0.25 | -13.3 | 1
COc1ccc(NC(=S)NNC(=O)c2cccnc2)cc1OC | -137.2 | -4.6 | i | -0.21 | -1.1 | 1
COc1ccc2cc(C(=O)NCc3ccco3)c(=Nc3ccc(C(=O)O)cc3)oc2c1 | -11.2 | 2.5 | i | -0.29 | -7.0 | 1
SMILES | TNAP inh noacc | TNAP inh hi DEA | Autophagy mod | Ins promoter up | p47phox inh | TNAP act hi DEA
COc1ccc(-n2c(Cc3cc(=O)[nH]c(=O)[nH]3)nnc2SCC(=O)Nc2ccccc2)cc1 | -13.3 | -7.9 | i | -0.76 | 47.4* | 1.1
O=C(CN1CCOCC1)NCc1ccccc1 | -3.7 | 5.4 | i | 0.71 | 42.6* | 0.9
O=C(CO/N=C/c1cccc([N+](=O)[O-])c1)Nc1ccc2ccccc2c1 | -5.1 | -4.4 | i | 0.69 | -6.9 | 1
c1ccc(-c2n[nH]c(-c3ccccn3)n2)cc1 | 66.6* | -3.9 | i | -0.5 | -9.5 | 1
CCSc1nc(C2CC2)cc(-c2cccs2)c1C#N | -8.8 | -4.4 | i | . | -12.5 | 1
O=C1N=c2ccccc2=C1c1sc(Nc2ccc(O)cc2)nc1O | 81.6* | 44.4 | i | -0.19 | -77.4 | 0.6
C1CN(CC2CCN(c3nc4nonc4nc3N3CCSCC3)CC2)CCO1 | 0.0 | -3.7 | i | 0.46 | 33.8* | 1
CCCc1nnc(SCC(=O)N2CCCCC2C)n1CCOC (stereo unspecified) | -12.5 | -5.5 | i | 1.18 | -9.9 | 1.1
C=C(C)COc1ccc2c(CC)cc(=O)oc2c1C | -5.4 | -2.3 | i | -0.7 | -7.8 | 1
CCc1ccc(OCC(=O)Nc2ccc(-c3cc4ccccc4oc3=O)c(OC)c2)cc1 | 0.4 | -0.5 | i | -0.05 | -10.1 | 1
CN(C)/N=C/C=C1\CCC/C(=C\c2ccc(F)c(F)c2)C1=O | -0.8 | -7.1 | + | -0.45 | -12.2 | 1.1
Cc1cc2nnc(SCC(=O)NCc3cccs3)n2c(N)n1 | -10.5 | -1.6 | i | 0.91 | -6.8 | 1
Cc1c(C(=O)Nc2cccc(Cl)c2)c2ccccn2c1CCc1ccncc1 | -9.2 | 1.4 | + | 0.12 | -32.2 | 1
COc1cccc(NC(=O)N2CCN(c3cccc(C)c3C)CC2)c1 | -12.2 | -2.1 | + | 0.71 | -0.5 | 1
Cc1cc(/C=C2/C(=O)N(C)C(=S)N2C)c(C)n1C1CC1 | 8.5 | 10.8 | i | 0.6 | -49.1 | 0.9
CCOc1cccc2cc(-c3cn4cc(C)ccc4n3)c(=O)oc12 | -16.3 | -1.7 | + | -1.08 | 6.7 | 1
O=C(O)CCC(=O)Nc1nc2ccccc2s1 | -18.9 | -5.7 | i | . | -4.8 | 1.1
O=C(NC1CCCC1)C(c1ccc(Cl)cc1)N(Cc1ccc(F)cc1)C(=O)CCl (stereo unspecified) | 5.5 | -0.6 | i | . | -6.7 | 1
O=C(Nc1nnc(-c2ccc3c(c2)CCCC3)o1)c1ccccc1 | -25.3 | -3.9 | i | 0.89 | -24.1 | 1
Cc1ccc(C)c(N(C)C(=O)COc2cc(=O)n(C)c3ccccc23)c1 | -16.5 | -9.8 | + | -0.46 | -3.9 | 1.1
COc1cccc(C2c3c(C)nn(-c4ccc([N+](=O)[O-])cc4)c3N=C3C(=O)Nc4ccccc4N32)c1 (stereo unspecified) | 11.9 | 7.9 | + | -1.22 | -5.1 | 0.9
CC(C)Cc1cc(CN2CCC(CO)(Cc3cccc(C(F)(F)F)c3)CC2)[nH]n1 | -0.9 | -6.0 | i | -0.16 | + | 1.1
